FN deposition inh: fibronectin deposition inhibition. AH1F fibroblasts, Alexa488-fibronectin deposition fluorescence, overnight. inhibition, % at 12.6 µM. 0.086% of 350,000 active. AID 743247;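 active means mean inhibition across replicates of 30% or more, regardless of how many single replicates reach that level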;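 further: positive control wells lacked labelled fibronectin entirely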
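Assay system: AH1F fibroblast monolayer, labelled fibronectin deposition. Amount: 10000 cells per well. Also added: labelled fibronectin 24 nM. Compound: single-point pinned compound. Incubation: cell attachment 1 h, compound and FN exposure overnight. Detection: fluorescence after three HBSS washes, excitation 485 nm, emission 525 nm. Read-out: inhibition of fibronectin deposition signal.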
SIRT5 inh: inhibitors of human sirtuin-5 desuccinylase; Purified SirT5, succinyl-peptide AMC, trypsin-coupled fluorescence; 1.1% of 330,000 active; inhibition, % at 15 µM; in the data active means inhibition above about 15%
Target sequence (Q9NXA8 whole entry, looked up): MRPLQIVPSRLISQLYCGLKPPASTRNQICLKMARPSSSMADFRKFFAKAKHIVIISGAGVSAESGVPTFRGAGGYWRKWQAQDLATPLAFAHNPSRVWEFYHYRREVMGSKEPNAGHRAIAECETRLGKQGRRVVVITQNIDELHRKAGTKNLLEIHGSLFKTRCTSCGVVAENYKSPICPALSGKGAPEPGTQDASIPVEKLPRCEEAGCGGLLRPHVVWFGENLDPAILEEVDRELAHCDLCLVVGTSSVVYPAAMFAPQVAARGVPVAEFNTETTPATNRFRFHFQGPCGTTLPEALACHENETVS
PGC1a acetyl inh: lowers PGC1a acetylation signal in U2OS cells | AlphaScreen anti-acetyl-lysine; with virally co-expressed GCN5 acetyltransferase | inhibition, % at 15.6 µM | 0.17% of 350,000 active;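 active means every replicate shows inhibition of at least 40%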;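 further: 0% = neutral control wells and 100% = positive control wells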
FGF22 binding: shifts melting point of recombinant human FGF22; Q9HCT0; AID 651658; 1.5% of 340,000 active; recombinant FGF22 thermal shift, SYPRO orange fluorescence; percent of sucrose octasulfate shift, DMSO zero; activity (Tm shift, normalised), % at 9.99 µM;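 active means mean Tm shift, scaled 0 neutral to 100 positive control, at about 1.3% or above, every replicate too, limit read from the data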
Target sequence (Q9HCT0 whole entry, looked up): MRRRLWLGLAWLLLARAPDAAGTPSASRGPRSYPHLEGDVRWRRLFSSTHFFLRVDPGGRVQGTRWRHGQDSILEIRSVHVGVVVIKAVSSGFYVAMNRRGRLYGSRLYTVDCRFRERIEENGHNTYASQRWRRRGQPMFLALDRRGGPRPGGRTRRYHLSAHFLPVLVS
ERAP1 HTS inh: blocks human ERAP1 aminopeptidase activity | 0.15% of 340,000 active | inhibition, % at 10.7 µM | recombinant ERAP1, Leu-AMC fluorescence, 60 min | Q9NZ08;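 active means mean replicate inhibition of at least 30%, or all replicates individually reaching that 30% level; inactive means mean below 30% and not every replicate reaching it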;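 further: 0% = neutral control wells and 100% = L-leucinethiol positive control wells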
* marks the source's active call; other numbers are inactive results. This is a sample that favours compounds with a hit; in the whole collection about 2.2% have one here.

`Cc1ccsc1/C=N/NC(=S)NCCc1ccccc1` gave FN deposition inh 10, SIRT5 inh 16*, PGC1a acetyl inh 15, FGF22 binding 0 and ERAP1 HTS inh -2.
CCOc1cc(N2CCOCC2)c(OCC)cc1NC(C)C(=O)N1CCN(CC)CC1 (stereo not given) was read as FN deposition inh 0, SIRT5 inh 15*, PGC1a acetyl inh -4, FGF22 binding 0 and ERAP1 HTS inh 6.
For Cc1cc(C)c(C(=O)COC(=O)c2cccnc2Cl)c(C)c1 the results were FN deposition inh -3, SIRT5 inh -4, PGC1a acetyl inh -10, FGF22 binding 43* and ERAP1 HTS inh 2.
Screening CCC(=O)N(C)C[C@H]1Oc2ncc(C#Cc3ccncc3)cc2C(=O)N([C@H](C)CO)C[C@@H]1C returned FN deposition inh 0, SIRT5 inh -4, PGC1a acetyl inh -21, FGF22 binding 0 and ERAP1 HTS inh 0.
`NC(=O)C1=C[C@H](c2coc3ccccc3c2=O)C[C@H](OCCCCO)O1` gave FN deposition inh 33*, SIRT5 inh -7, FGF22 binding 0 and ERAP1 HTS inh -1.
`CCOC(=O)C1(CCCc2ccccc2)CCN(C(=O)c2cnc(C)cn2)CC1` gave FN deposition inh 0, SIRT5 inh -1, PGC1a acetyl inh -22, FGF22 binding 44* and ERAP1 HTS inh -5.
`COc1ccc(/C=C\C(=O)NCC(=O)N/N=C/c2ccc(O)cc2O)cc1` gave FN deposition inh -5, SIRT5 inh 1, PGC1a acetyl inh 0, FGF22 binding 0 and ERAP1 HTS inh -2.
O=C(Nc1ccccc1F)Nc1ccccc1F was read as FN deposition inh -4, SIRT5 inh -1, FGF22 binding 44* and ERAP1 HTS inh -1.
For COc1ccc(NC(=O)N(Cc2cc3cc(C)ccc3[nH]c2=O)CC2CCCO2)cc1 (stereo not given) the results were FN deposition inh -8, SIRT5 inh 6, PGC1a acetyl inh 0, FGF22 binding 0 and ERAP1 HTS inh 2.
C[C@@H]1CN([C@H](C)CO)C(=O)c2cc(NC(=O)c3ccncc3)ccc2O[C@@H]1CN(C)Cc1ccc(-c2ccccc2)cc1 was read as FN deposition inh 4, SIRT5 inh 3, PGC1a acetyl inh -6, FGF22 binding 0 and ERAP1 HTS inh 1.
For O=C(NC1CCCCC1)N1CC(=O)N2[C@H](C1)[C@H](c1ccc(-c3cccc(F)c3)cc1)[C@@H]2CO the results were SIRT5 inh 0, PGC1a acetyl inh 1, FGF22 binding 0 and ERAP1 HTS inh 0.
CO[C@@H](CN(C)S(=O)(=O)c1ccc(F)cc1)[C@H](C)CN([C@@H](C)CO)S(=O)(=O)c1cccc(Cl)c1 was read as FN deposition inh 15, PGC1a acetyl inh -8, FGF22 binding 0 and ERAP1 HTS inh -2.
CC(C)NC(=O)Nc1ccc2c(c1)C(=O)N([C@H](C)CO)C[C@H](C)[C@H](CN(C)Cc1ccc(-c3ccccc3)cc1)O2 was read as SIRT5 inh 31*, PGC1a acetyl inh 3, FGF22 binding 0 and ERAP1 HTS inh 0.
Screening N#CC1CC(c2ccc([N+](=O)[O-])cc2)=NN1c1ccc([N+](=O)[O-])cc1 (stereo not given) returned FN deposition inh -13, SIRT5 inh 0, FGF22 binding 44* and ERAP1 HTS inh 1.
Screening Cc1cccc(OCC(=O)NCC(=O)N/N=C/c2ccc(O)cc2O)c1 returned FN deposition inh 8, SIRT5 inh 2, PGC1a acetyl inh 3, FGF22 binding 0 and ERAP1 HTS inh -1.
Screening C=CCNC(=O)COc1ccc(Oc2ccccc2)cc1 returned FN deposition inh 10, SIRT5 inh -2, PGC1a acetyl inh -13, FGF22 binding 0 and ERAP1 HTS inh 3.
O=C(CC(=O)c1cccc([N+](=O)[O-])c1)Nc1ccccc1Cl was read as FN deposition inh 1, SIRT5 inh 2, FGF22 binding 44* and ERAP1 HTS inh -3.
`Cc1nn(-c2ccc(C(=O)OC(C)C)cc2)c(C)c1[N+](=O)[O-]` gave FN deposition inh -2, SIRT5 inh -1, PGC1a acetyl inh -12, FGF22 binding 0 and ERAP1 HTS inh 3.
For C[C@@H](O)C#Cc1ccc2c(c1)O[C@@H](CN(C)C(=O)c1ccccc1)[C@@H](C)CN([C@@H](C)CO)S2(=O)=O the results were FN deposition inh -6, SIRT5 inh -1, PGC1a acetyl inh -16, FGF22 binding 0 and ERAP1 HTS inh -2.
O=C(NNc1ccccc1[N+](=O)[O-])Nc1ccccc1 was read as SIRT5 inh -2, PGC1a acetyl inh 13, FGF22 binding 0 and ERAP1 HTS inh 0.
C[C@@H]1CCCCO[C@H](CN(C)S(=O)(=O)c2cn(C)cn2)[C@H](C)CN([C@@H](C)CO)C(=O)c2cc(NC(=O)Cc3ccccc3)ccc2O1 was read as PGC1a acetyl inh 4 and FGF22 binding 0.
O=C1NC(c2ccccc2)=CC(c2ccccc2)N1 (stereo not given) was read as FN deposition inh -4, SIRT5 inh 1, PGC1a acetyl inh -17, FGF22 binding 44* and ERAP1 HTS inh -3.
For Cc1nnc(SCC2=C(C(=O)O)N3C(=O)C(NC(=O)Cn4nc(C(F)F)cc4C)C3SC2)s1 (stereo not given) the results were FN deposition inh -7, SIRT5 inh -2, FGF22 binding 0 and ERAP1 HTS inh -2.
For CCOc1cc(N2CCOCC2)c(OCC)cc1NC(=O)c1ccc(C)cc1 the results were FN deposition inh -3, SIRT5 inh -4, FGF22 binding 0 and ERAP1 HTS inh -1.
Screening Cc1ccc(S(=O)(=O)N(C)C[C@H]2OCc3ccccc3-c3c(n(C)c4ccccc34)C(=O)N([C@H](C)CO)C[C@@H]2C)cc1 returned FN deposition inh -3, SIRT5 inh 10, PGC1a acetyl inh -4, FGF22 binding 0 and ERAP1 HTS inh -1.
Screening O=C(Nc1ncccc1Cl)c1cc2ccccc2o1 returned FN deposition inh -1, SIRT5 inh 20*, PGC1a acetyl inh 11, FGF22 binding 0 and ERAP1 HTS inh 1.
For CC(C(=O)NCc1cccs1)N1C(=O)c2ccccc2C1=O (stereo not given) the results were SIRT5 inh 19* and ERAP1 HTS inh 4.
Screening CN(CC(=O)N1CCN(C2CCCCC2)CC1)S(=O)(=O)c1cccc2nsnc12 returned SIRT5 inh 22* and ERAP1 HTS inh -3.
O=C(CCc1ccccc1)Nc1ccccc1C(F)(F)F was read as FN deposition inh 3, SIRT5 inh -1, FGF22 binding 44* and ERAP1 HTS inh 3.
For Cc1ccc2cccc(S(=O)(=O)N3CCCc4ccccc43)c2n1 the results were FN deposition inh -6, SIRT5 inh 0, PGC1a acetyl inh -1, FGF22 binding 43* and ERAP1 HTS inh 1.
